Experimental findings from ChEMBL document CHEMBL4706572, “Benzyl and benzoyl benzoic acid inhibitors of bacterial RNA polymerase-sigma factor interaction” (Eur J Med Chem, 2020) are described below.

In brackets after ≈: the same amount, converted by molar mass. Activity calls are given as the source filed them. The rule behind the calls is not given here.

In experiment [1] the test system is Streptococcus pyogenes. Nature of the experiment: Antibacterial activity against Streptococcus pyogenes ATCC 19615 after 20 hrs by CLSI based-broth microdilution method. The format is functional. Summed up: (§1)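 Streptococci tested in Brain Heart Infusion broth. Two-fold dilutions from 256 to 0.5 μg/mL, inoculum approx. 5 × 10^5 CFU/mL. Incubated 20 h at 37 °C. MIC is the lowest concentration without visible growth.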

The test system of experiment [2] is Staphylococcus epidermidis. The experiment in a line: Antibacterial activity against Staphylococcus epidermidis ATCC 12228 after 20 hrs by CLSI based-broth microdilution method. It is filed as functional. A digest of the protocol: (§2)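 Broth microdilution in cation-adjusted Mueller-Hinton broth. Two-fold serial dilutions from 256 μg/mL down to 0.5 μg/mL. Inoculum approx. 5 × 10^5 CFU/mL. Incubated 20 h at 37 °C. MIC taken as the lowest concentration with no observable growth.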
Background: In broth dilution the organism is exposed to a series of concentrations in liquid medium.

Experiment [3] has as its system Staphylococcus aureus. The experiment in a line: Antibacterial activity against Staphylococcus aureus ATCC 29213 after 20 hrs by CLSI based-broth microdilution method. It is filed as functional. A digest of the protocol:
as §2

Experiment [4] deals with Clostridioides difficile. Nature of the experiment: Antibacterial activity against Clostridium difficile ribotype 027 assessed as reduction in bacterial toxin B production at sub-inhibitory concentration incubated for 48 hrs under anaerobic condition by ELISA. The format is functional, organism-based. A digest of the protocol: (§3)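 Incubated anaerobically at 37 °C for 48 h. Supernatants cleared at 10,000 × g for 2 min. TcdA and TcdB quantified by commercial ELISA, normalized to drug-free control. Duplicate, with technical and biological repeats.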
A general note: ELISA stands for enzyme-linked immunosorbent assay.

Experiment [5] deals with Clostridioides difficile. The experiment in a line: Antibacterial activity against Clostridium difficile ribotype 002 assessed as reduction in bacterial toxin A production at sub-inhibitory concentration incubated for 48 hrs under anaerobic condition by ELISA. The format is functional, organism-based. A digest of the protocol:
as §3

Experiment [6] concerns Streptococcus agalactiae. The experiment in a line: Antibacterial activity against Streptococcus agalactiae ATCC 12386 after 20 hrs by CLSI based-broth microdilution method. The format is functional. A digest of the protocol:
as §1

Experiment [7] is described as follows: Antibacterial activity against Staphylococcus saprophyticus ATCC 15305 after 20 hrs by CLSI based-broth microdilution method. The format is functional, Staphylococcus saprophyticus subsp. saprophyticus. A digest of the protocol:
as §2

Experiment [8] concerns Clostridioides difficile. Nature of the experiment: Antibacterial activity against Clostridium difficile ribotype 002 assessed as reduction in bacterial toxin B production at sub-inhibitory concentration incubated for 48 hrs under anaerobic condition by ELISA. The format is functional, organism-based. Summed up: as §3
The test system of experiment [9] is Bacillus subtilis. The experiment in a line: Inhibition of GFP-fused RNAP subunit beta' interaction with sigma factor A in Bacillus subtilis BS1048 assessed as alteration in transcriptional complex localization by measuring diffusion of fluorescent signal into cytosol at 1 to 2 times MIC incubated for 15 mins by confocal microscopy. The format is subcellular. A digest of the protocol: (§4)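 B. subtilis BS1048 (RpoC-GFP) grown from a single colony in LB at 37 °C to OD600 ~0.6. […] Cells mounted on 1.2% agarose under a coverslip and imaged by confocal microscopy with a 63×/1.3 oil objective for RNAP-GFP localization relative to the nucleoid.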

In experiment [10] the test system is Enterococcus faecalis. Nature of the experiment: Antibacterial activity against Enterococcus faecalis ATCC 19433 after 20 hrs by CLSI based-broth microdilution method. The format is functional. A digest of the protocol: (§5)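 Broth microdilution MIC. Two-fold serial dilutions from 256 μg/mL down to 0.5 μg/mL. Inoculum approx. 5 × 10^5 CFU/mL. Read after 20 h at 37 °C. MIC is the lowest concentration with no observable growth.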

For experiment [11], the system named is Staphylococcus aureus. The experiment in a line: Inhibition of RNAP/sigma factor interaction in Staphylococcus aureus ATCC 29213 assessed as reduction in total RNA level by fluorimetric method. Summed up: (§6)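 S. aureus ATCC 29213 master culture started at OD600 0.1 at 37 °C with shaking at 175 rpm. At OD600 0.2 it was split and given compound or control at ¼ and ⅛ MIC, plus a drug-free culture. Cells harvested when the control reached OD600 0.6, with volumes normalized to OD600 0.6 equivalent. DNA and RNA measured by Qubit fluorometry, protein by BCA; triplicate.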

Experiment [12] relates to Staphylococcus aureus. The experiment in a line: Antibacterial activity against Staphylococcus aureus ATCC 25923 after 20 hrs by CLSI based-broth microdilution method. The format is functional. A digest of the protocol:
as §2

Experiment [13] deals with Bacillus subtilis. Nature of the experiment: Inhibition of GFP-fused RNAP subunit beta' interaction with sigma factor A in Bacillus subtilis BS1048 assessed as nucleoid delocalization at half MIC incubated for 15 mins by confocal microscopy. Summed up: as §4
Experiment [14] relates to Staphylococcus aureus. The experiment in a line: Inhibition of RNAP/sigma factor interaction in Staphylococcus aureus ATCC 29213 assessed as total DNA level at 1/4 to 1/8 times MIC by fluorimetric method. A digest of the protocol:
as §6

Experiment [15] concerns Clostridioides difficile. The experiment in a line: Antibacterial activity against Clostridium difficile ribotype 027 assessed as reduction in bacterial toxin A production at sub-inhibitory concentration incubated for 48 hrs under anaerobic condition by ELISA. The format is functional, organism-based. A digest of the protocol:
as §3

The subject of experiment [16] is Clostridioides difficile. Nature of the experiment: Antibacterial activity against Clostridium difficile ATCC 9689 assessed as reduction in bacterial toxin A production at sub-inhibitory concentration incubated for 48 hrs under anaerobic condition by ELISA. The format is functional, organism-based. Particulars: ATCC 9689 = DSM 1296. A digest of the protocol: as §3

Experiment [17] relates to Bacillus subtilis. Nature of the experiment: Antibacterial activity against Bacillus subtilis BS1048 after 20 hrs by CLSI based broth microdilution method. It is filed as functional. A digest of the protocol:
as §5

The subject of experiment [18] is Clostridioides difficile. Nature of the experiment: Antibacterial activity against Clostridium difficile ATCC 9689 assessed as reduction in bacterial toxin B production at sub-inhibitory concentration incubated for 48 hrs under anaerobic condition by ELISA. The settings on record: ATCC 9689 = DSM 1296. The format is functional, organism-based. A digest of the protocol: as §3

Experiment [19] has as its system Streptococcus pneumoniae. The experiment in a line: Antibacterial activity against Streptococcus pneumoniae ATCC 49619 after 20 hrs by CLSI based-broth microdilution method. The format is functional. A digest of the protocol:
as §1

For experiment [20], the system named is Staphylococcus aureus. Nature of the experiment: Inhibition of RNAP/sigma factor interaction in Staphylococcus aureus ATCC 29213 assessed as reduction in total protein level at 1/4 to 1/8 times MIC by fluorimetric method.

Consider `O=C(O)c1ccc(C(F)(F)F)cc1C(=O)c1ccc(Sc2ccc(Cl)c(Cl)c2)c([N+](=O)[O-])c1`, for which the minimal inhibitory concentration (MIC) in experiment [1] turned out to be 4 µg/mL (≈ 7.75 µM); in experiment [2], 0.5 µg/mL (≈ 0.968 µM); in experiment [3] it was 4 µg/mL (≈ 7.75 µM); in experiment [6] it was 4 µg/mL (≈ 7.75 µM); in [7], 1 µg/mL (≈ 1.94 µM); in experiment [10], 8 µg/mL (≈ 15.5 µM). The MIC in [12] turned out to be 4 µg/mL (≈ 7.75 µM); in [17], 2 µg/mL (≈ 3.87 µM); in [19] it was 2 µg/mL (≈ 3.87 µM). Further, the Activity result in experiment [4], in experiment [5], in experiment [8], in experiment [15], in experiment [16] and in experiment [18] was “Dose-dependent effect” each time. The inhibition entry in [9], in [13] and in [20] was “Active” each time. In experiment [11], the inhibition result is “Dose-dependent effect”. Moreover, the inhibition result in [14] is “inactive”.

What is called MIC is the lowest concentration found to suppress growth. The low end stands for a more susceptible organism, the high end for a less susceptible organism.
